{"data": "Results of several laboratories", "organism": "Plasmodium falciparum", "effect on": "parasite growth"}
{"Structure (SMILES)": "CCC1=C(CC)/C(=C/c2[nH]c(Cc3ccc(Cl)cc3)cc2Cc2ccc(Cl)cc2)N=C1c1ccc[nH]1", "test": "SYBR Green", "system": "D6", "setting": "72 h, blood stage", "IC50": "79.6 nM"}
{"Structure (SMILES)": "N=C(CC(O)c1cc2c(F)cc(F)cc2c2cc(C(F)(F)F)ccc12)Nc1ccc(Br)cc1 (stereo not shown)", "test": "ELISA", "system": "3D7", "setting": "72 h, blood stage", "IC50": "6.1 nM"}
{"Structure (SMILES)": "CCCCCCCCNC(C)C(O)c1ccc(SC(C)C)cc1 (stereo not shown)", "system": "NF54", "setting": "blood stage", "IC50": "72.6 nM"}
{"Structure (SMILES)": "COC1=CC(c2ccc[nH]2)=N/C1=C\\c1[nH]c(Cc2ccc(OC(F)(F)F)cc2)cc1Cc1ccc(OC(F)(F)F)cc1", "test": "SYBR Green", "system": "D6", "setting": "72 h, blood stage", "IC50": "25.2 nM"}
{"Structure (SMILES)": "N=C(CC(O)c1nc2ccccc2c2ccc(Cl)cc12)Nc1ccc(F)cc1 (stereo not shown)", "test": "ELISA", "system": "3D7", "setting": "72 h, blood stage", "IC50": "18.7 nM"}
{"Structure (SMILES)": "CCCCCCCCCCCCCCCCCC(=O)O", "test": "SYBR Green", "system": "3D7", "setting": "48 h, blood stage", "IC50": "7.66 µg/mL"}
{"Structure (SMILES)": "CO[C@H]1/C=C/O[C@@]2(C)Oc3c(C)c(O)c4c(O)c(c(/C=N/N5CCN(C6CCCC6)CC5)c(O)c4c3C2=O)NC(=O)/C(C)=C\\C=C\\[C@H](C)[C@H](O)[C@@H](C)[C@@H](O)[C@@H](C)[C@H](OC(C)=O)[C@@H]1C", "test": "SYBR Green", "system": "3D7", "setting": "blood stage", "IC50": "238 nM"}
{"Structure (SMILES)": "N=C(CC(O)c1cc2cccnc2c2cccnc12)Nc1ccc(F)cc1 (stereo not shown)", "test": "ELISA", "system": "DD2", "setting": "72 h, drug-resistant strain, blood stage", "IC50": "8780 nM"}
{"Structure (SMILES)": "COc1ccc2cc1Oc1ccc(cc1)C[C@H]1c3c(cc4c(c3Oc3cc5c(cc3OC)CCN(C)[C@@H]5C2)OCO4)CCN1C", "test": "SYBR Green", "system": "3D7", "setting": "blood stage", "IC50": "664 nM"}
{"Structure (SMILES)": "N=C(CC(O)c1cc2c(F)cc(F)cc2c2cc(C(F)(F)F)ccc12)Nc1ccc(F)c(F)c1 (stereo not shown)", "test": "ELISA", "system": "3D7", "setting": "72 h, blood stage", "IC50": "7.2 nM"}
{"Structure (SMILES)": "O=C1C(O)=C([C@H]2CC[C@H](c3ccc(Cl)cc3)CC2)C(=O)c2ccccc21", "test": "SYBR Green", "system": "D6", "setting": "72 h, blood stage", "IC50": "0.106 nM"}
{"Structure (SMILES)": "CNCC[C@H](Oc1cccc2ccccc12)c1cccs1", "test": "SYBR Green", "system": "3D7", "setting": "blood stage", "IC50": "233 nM"}
{"Structure (SMILES)": "CCN(CC)CCCC(C)Nc1ccnc2cc(Cl)ccc12 (stereo not shown)", "setting": "72 h, blood stage", "IC50": "28.2 nM"}
{"Structure (SMILES)": "CC1=C(C)/C(=C/c2cc(-c3ccc(OC(F)(F)F)cc3)c(C)[nH]2)N=C1c1ccc[nH]1", "test": "SYBR Green", "system": "D6", "setting": "72 h, blood stage", "IC50": "> 2500 nM"}
{"Structure (SMILES)": "N=C(CC(O)c1nc2ccccc2c2ccccc12)Nc1ccc(F)cc1 (stereo not shown)", "test": "ELISA", "system": "3D7", "setting": "72 h, blood stage", "IC50": "123 nM"}
{"Structure (SMILES)": "CC1=C(C)/C(=C/c2[nH]c(Cc3ccc(OC(F)(F)F)cc3)cc2Cc2ccc(OC(F)(F)F)cc2)N=C1c1ccc[nH]1", "test": "SYBR Green", "system": "D6", "setting": "72 h, blood stage", "IC50": "1300 nM"}
{"Structure (SMILES)": "CO[C@H]1/C=C/O[C@@]2(C)Oc3c(C)c(O)c4c(O)c(c(/C=N/N5CCN(C)CC5)c(O)c4c3C2=O)NC(=O)/C(C)=C\\C=C\\[C@H](C)[C@H](O)[C@@H](C)[C@@H](O)[C@@H](C)[C@H](OC(C)=O)[C@@H]1C", "system": "NF54", "setting": "blood stage", "IC50": "900 nM"}
{"Structure (SMILES)": "N=C(CC(O)c1nc2cc(F)ccc2c2ccc(F)cc12)Nc1ccc(F)cc1 (stereo not shown)", "test": "ELISA", "system": "3D7", "setting": "72 h, blood stage", "IC50": "407 nM"}
{"Structure (SMILES)": "CO[C@H]1C[C@H](O[C@@H]2/C(C)=C/C[C@@H]3C[C@@H](C[C@]4(CC[C@H](C)[C@@H](C5CCCCC5)O4)O3)OC(=O)[C@@H]3C=C(C)/C(=N/O)[C@H]4OC/C(=C\\C=C\\[C@@H]2C)[C@]43O)O[C@@H](C)[C@@H]1O", "test": "SYBR Green", "system": "3D7", "setting": "blood stage", "IC50": "553 nM"}
{"Structure (SMILES)": "N=C(CC(O)c1nc2ccccc2c2ccc(Br)cc12)Nc1ccc(F)cc1 (stereo not shown)", "test": "ELISA", "system": "DD2", "setting": "72 h, drug-resistant strain, blood stage", "IC50": "46.3 nM"}
{"Structure (SMILES)": "CCC1=C(CC)/C(=C/c2cc(Cc3ccc(OC(F)(F)F)cc3)c(C)[nH]2)N=C1c1ccc[nH]1", "test": "SYBR Green", "system": "D6", "setting": "72 h, blood stage", "IC50": "265 nM"}
{"Structure (SMILES)": "CCN(CC)CCCC(C)Nc1ccnc2cc(Cl)ccc12 (stereo not shown)", "test": "SYBR Green", "system": "3D7", "setting": "blood stage", "IC50": "22.4 nM"}
